Test results: ChEMBL document CHEMBL1949495, “Synthesis and cytotoxicity evaluation of biaryl-based chalcones and their potential in TNFα-induced nuclear factor-κB activation inhibition” (Eur J Med Chem, 2012)

tested on: MCF7; experiment: Cytotoxicity against human MCF7 cells assessed as total cell protein after 48 hrs by SRB assay; assay type: functional, cell-based; conditions: MCF7, 48 h
Summary of the method: (§1)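 Cells kept in RPMI-1640 with 2 mM glutamine, 10% FBS, penicillin/streptomycin, 37 °C, 5% CO2. Seeded 5000 cells/well, grown 24 h, then serial dilutions from 10 mM DMSO stocks added in medium (final DMSO 0.5%), triplicate, 48 h. TCA fixation at 4 °C for 1 h, 0.4% SRB stain, dye solubilized in 10 mM Tris pH 10.4, OD 515 nm. IC50 by nonlinear regression of % control viability vs log concentration; experiments repeated at least twice.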

First: COc1ccc(/C=C/C(=O)c2ccc(N)c(-c3ccc(F)cc3)c2)cc1
Second: COc1ccc(/C=C/C(=O)c2cccc(-c3ccc(F)cc3)c2)cc1
The IC50 of the first is 2.2-fold lower: 7.58 µM for the first, 16.4 µM for the second.

First: COc1ccc(/C=C/C(=O)c2cccc(-c3cccc(F)c3)c2)cc1
Second: O=C(/C=C/c1ccc(Br)cc1)c1cccc(-c2cccc(F)c2)c1
The IC50 of the first is 5.9-fold lower: 3.08 µM for the first, 18.3 µM for the second. The first is the more potent here.

COc1ccccc1/C=C/C(=O)c1cccc(-c2cccc(F)c2)c1 and O=C(/C=C/c1ccccc1Br)c1cccc(-c2cccc(F)c2)c1 are within 1.5-fold of each other in IC50: 18.9 µM for the first, 20 µM for the second.

Compared with COc1cc(/C=C/C(=O)c2ccc(N)c(-c3ccc(F)cc3)c2)ccc1O, Nc1ccc(C(=O)/C=C/c2ccc(O)c(F)c2)cc1-c1ccc(F)cc1 is 1.7-fold higher in IC50: 10.5 µM for the first, 18.3 µM for the second. The first is the more potent here.

O=C(/C=C/c1cccc(-c2ccc(F)cc2)c1)c1ccc(O)cc1 and COc1cc(/C=C/C(=O)c2cccc(-c3cccc(F)c3)c2)ccc1O are within 1.5-fold of each other in IC50: 10.8 µM for the first, 14.2 µM for the second.

COc1ccc(OC)c(/C=C/C(=O)c2ccc(N)c(-c3ccc(F)cc3)c2)c1 and COc1ccc(/C=C/C(=O)c2ccc(N)c(-c3ccc(F)cc3)c2)c(OC)c1 are within 1.5-fold of each other in IC50: 8.92 µM for the first, 10.8 µM for the second.

COc1cccc(/C=C/C(=O)c2cccc(-c3cccc(F)c3)c2)c1OC and COc1cccc(/C=C/C(=O)c2ccc(N)c(-c3ccc(F)cc3)c2)c1OC are within 1.5-fold of each other in IC50: 11.7 µM for the first, 13.3 µM for the second.

First: COc1cc(/C=C/C(=O)c2ccc(N)c(-c3ccc(F)cc3)c2)cc(Br)c1O
Second: COc1ccc(OC)c(/C=C/C(=O)c2ccc(N)c(-c3ccc(OC)c(OC)c3)c2)c1
The IC50 of the first is 6.4-fold higher: 40.5 µM for the first, 6.33 µM for the second.

For COc1ccc(-c2cc(C(=O)/C=C/c3cccc(OC)c3OC)ccc2N)cc1OC, the IC50 was 10.2 µM.

tested on: A549; experiment: Cytotoxicity against human A549 cells assessed as total cell protein after 48 hrs by SRB assay; assay type: functional, cell-based; conditions: A549, 48 h; summary of the method: as §1

Compared with COc1ccc(/C=C/C(=O)c2ccc(N)c(-c3ccc(F)cc3)c2)cc1, COc1ccc(/C=C/C(=O)c2cccc(-c3ccc(F)cc3)c2)cc1 is 2.6-fold higher in IC50: 4.31 µM for the first, 11.2 µM for the second. The first is the more potent here.

Compared with COc1ccc(/C=C/C(=O)c2cccc(-c3cccc(F)c3)c2)cc1, O=C(/C=C/c1ccc(Br)cc1)c1cccc(-c2cccc(F)c2)c1 is 8.1-fold higher in IC50: 2.44 µM for the first, 19.8 µM for the second. The first is the more potent here.

COc1ccccc1/C=C/C(=O)c1cccc(-c2cccc(F)c2)c1 and O=C(/C=C/c1ccccc1Br)c1cccc(-c2cccc(F)c2)c1 are within 1.5-fold of each other in IC50: 15.5 µM for the first, 12.4 µM for the second.

Going from COc1cc(/C=C/C(=O)c2ccc(N)c(-c3ccc(F)cc3)c2)ccc1O to Nc1ccc(C(=O)/C=C/c2ccc(O)c(F)c2)cc1-c1ccc(F)cc1, the IC50 rises from 12.2 µM to 24.5 µM (2-fold).

O=C(/C=C/c1cccc(-c2ccc(F)cc2)c1)c1ccc(O)cc1 and COc1cc(/C=C/C(=O)c2cccc(-c3cccc(F)c3)c2)ccc1O are within 1.5-fold of each other in IC50: 8.36 µM for the first, 9.9 µM for the second.

Compared with COc1ccc(OC)c(/C=C/C(=O)c2ccc(N)c(-c3ccc(F)cc3)c2)c1, COc1ccc(/C=C/C(=O)c2ccc(N)c(-c3ccc(F)cc3)c2)c(OC)c1 is 2-fold higher in IC50: 7.04 µM for the first, 14.4 µM for the second. The first is the more potent here.

COc1cccc(/C=C/C(=O)c2cccc(-c3cccc(F)c3)c2)c1OC and COc1cccc(/C=C/C(=O)c2ccc(N)c(-c3ccc(F)cc3)c2)c1OC are within 1.5-fold of each other in IC50: 8.9 µM for the first, 13.3 µM for the second.

First: COc1cc(/C=C/C(=O)c2ccc(N)c(-c3ccc(F)cc3)c2)cc(Br)c1O
Second: COc1ccc(OC)c(/C=C/C(=O)c2ccc(N)c(-c3ccc(OC)c(OC)c3)c2)c1
The IC50 of the first is higher: greater than 50 µM for the first, 6.2 µM for the second. The second is the more potent here.

For COc1ccc(-c2cc(C(=O)/C=C/c3cccc(OC)c3OC)ccc2N)cc1OC, the IC50 was 6.54 µM.

tested on: not listed separately; experiment: Cytotoxicity against human CNE2 cells assessed as total cell protein after 48 hrs by SRB assay; assay type: functional, cell-based; conditions: CNE-2, 48 h; summary of the method: as §1

Compared with COc1ccc(/C=C/C(=O)c2ccc(N)c(-c3ccc(F)cc3)c2)cc1, COc1ccc(/C=C/C(=O)c2cccc(-c3ccc(F)cc3)c2)cc1 is 3.5-fold higher in IC50: 1.6 µM for the first, 5.55 µM for the second. The first is the more potent here.

Going from COc1ccc(/C=C/C(=O)c2cccc(-c3cccc(F)c3)c2)cc1 to O=C(/C=C/c1ccc(Br)cc1)c1cccc(-c2cccc(F)c2)c1, the IC50 rises from 0.74 µM to 10.5 µM (14-fold). The first is the more potent here.

COc1ccccc1/C=C/C(=O)c1cccc(-c2cccc(F)c2)c1 and O=C(/C=C/c1ccccc1Br)c1cccc(-c2cccc(F)c2)c1 are within 1.5-fold of each other in IC50: 10.4 µM for the first, 8.91 µM for the second.

Compared with COc1cc(/C=C/C(=O)c2ccc(N)c(-c3ccc(F)cc3)c2)ccc1O, Nc1ccc(C(=O)/C=C/c2ccc(O)c(F)c2)cc1-c1ccc(F)cc1 is 3.1-fold higher in IC50: 5.75 µM for the first, 18.1 µM for the second.

O=C(/C=C/c1cccc(-c2ccc(F)cc2)c1)c1ccc(O)cc1 and COc1cc(/C=C/C(=O)c2cccc(-c3cccc(F)c3)c2)ccc1O are within 1.5-fold of each other in IC50: 5.51 µM for the first, 5.69 µM for the second.

COc1ccc(OC)c(/C=C/C(=O)c2ccc(N)c(-c3ccc(F)cc3)c2)c1 and COc1ccc(/C=C/C(=O)c2ccc(N)c(-c3ccc(F)cc3)c2)c(OC)c1 are within 1.5-fold of each other in IC50: 6.71 µM for the first, 6.29 µM for the second.

COc1cccc(/C=C/C(=O)c2cccc(-c3cccc(F)c3)c2)c1OC and COc1cccc(/C=C/C(=O)c2ccc(N)c(-c3ccc(F)cc3)c2)c1OC are within 1.5-fold of each other in IC50: 10 µM for the first, 11.3 µM for the second.

Compared with COc1cc(/C=C/C(=O)c2ccc(N)c(-c3ccc(F)cc3)c2)cc(Br)c1O, COc1ccc(OC)c(/C=C/C(=O)c2ccc(N)c(-c3ccc(OC)c(OC)c3)c2)c1 is 3.9-fold lower in IC50: 25.5 µM for the first, 6.59 µM for the second. The second is the more potent here.

Work on COc1ccc(-c2cc(C(=O)/C=C/c3cccc(OC)c3OC)ccc2N)cc1OC yielded an IC50 of 6.6 µM.

tested on: HepG2; experiment: Cytotoxicity against human HepG2 cells assessed as total cell protein after 48 hrs by SRB assay; assay type: functional, cell-based; conditions: HepG2, 48 h; summary of the method: as §1

Going from COc1ccc(/C=C/C(=O)c2ccc(N)c(-c3ccc(F)cc3)c2)cc1 to COc1ccc(/C=C/C(=O)c2cccc(-c3ccc(F)cc3)c2)cc1, the IC50 rises from 3.75 µM to 5.65 µM (1.5-fold).

First: COc1ccc(/C=C/C(=O)c2cccc(-c3cccc(F)c3)c2)cc1
Second: O=C(/C=C/c1ccc(Br)cc1)c1cccc(-c2cccc(F)c2)c1
The IC50 of the first is 5.8-fold lower: 1.72 µM for the first, 9.92 µM for the second.

COc1ccccc1/C=C/C(=O)c1cccc(-c2cccc(F)c2)c1 and O=C(/C=C/c1ccccc1Br)c1cccc(-c2cccc(F)c2)c1 are within 1.5-fold of each other in IC50: 15.4 µM for the first, 12.8 µM for the second.

Going from COc1cc(/C=C/C(=O)c2ccc(N)c(-c3ccc(F)cc3)c2)ccc1O to Nc1ccc(C(=O)/C=C/c2ccc(O)c(F)c2)cc1-c1ccc(F)cc1, the IC50 rises from 4.3 µM to 11.7 µM (2.7-fold).

O=C(/C=C/c1cccc(-c2ccc(F)cc2)c1)c1ccc(O)cc1 and COc1cc(/C=C/C(=O)c2cccc(-c3cccc(F)c3)c2)ccc1O are within 1.5-fold of each other in IC50: 5.12 µM for the first, 6.83 µM for the second.

Going from COc1ccc(OC)c(/C=C/C(=O)c2ccc(N)c(-c3ccc(F)cc3)c2)c1 to COc1ccc(/C=C/C(=O)c2ccc(N)c(-c3ccc(F)cc3)c2)c(OC)c1, the IC50 rises from 4.01 µM to 7.74 µM (1.9-fold).

COc1cccc(/C=C/C(=O)c2cccc(-c3cccc(F)c3)c2)c1OC and COc1cccc(/C=C/C(=O)c2ccc(N)c(-c3ccc(F)cc3)c2)c1OC are within 1.5-fold of each other in IC50: 9.2 µM for the first, 7.37 µM for the second.

Going from COc1cc(/C=C/C(=O)c2ccc(N)c(-c3ccc(F)cc3)c2)cc(Br)c1O to COc1ccc(OC)c(/C=C/C(=O)c2ccc(N)c(-c3ccc(OC)c(OC)c3)c2)c1, the IC50 falls from 4.73 µM to 2.1 µM (2.3-fold). The second is the more potent here.

COc1ccc(-c2cc(C(=O)/C=C/c3cccc(OC)c3OC)ccc2N)cc1OC gave an IC50 of 5.36 µM.

tested on: SW480; experiment: Cytotoxicity against human SW480 cells assessed as total cell protein after 48 hrs by SRB assay; assay type: functional, cell-based; conditions: SW480, 48 h; summary of the method: as §1

COc1ccc(/C=C/C(=O)c2ccc(N)c(-c3ccc(F)cc3)c2)cc1 and COc1ccc(/C=C/C(=O)c2cccc(-c3ccc(F)cc3)c2)cc1 are within 1.5-fold of each other in IC50: 7.23 µM for the first, 8.35 µM for the second.

Compared with COc1ccc(/C=C/C(=O)c2cccc(-c3cccc(F)c3)c2)cc1, O=C(/C=C/c1ccc(Br)cc1)c1cccc(-c2cccc(F)c2)c1 is 4-fold higher in IC50: 4.51 µM for the first, 18.2 µM for the second. The first is the more potent here.

COc1ccccc1/C=C/C(=O)c1cccc(-c2cccc(F)c2)c1 and O=C(/C=C/c1ccccc1Br)c1cccc(-c2cccc(F)c2)c1 are within 1.5-fold of each other in IC50: 16.6 µM for the first, 14.8 µM for the second.

First: COc1cc(/C=C/C(=O)c2ccc(N)c(-c3ccc(F)cc3)c2)ccc1O
Second: Nc1ccc(C(=O)/C=C/c2ccc(O)c(F)c2)cc1-c1ccc(F)cc1
The IC50 of the first is 3.8-fold lower: 8.35 µM for the first, 31.7 µM for the second. The first is the more potent here.

Compared with O=C(/C=C/c1cccc(-c2ccc(F)cc2)c1)c1ccc(O)cc1, COc1cc(/C=C/C(=O)c2cccc(-c3cccc(F)c3)c2)ccc1O is 1.8-fold lower in IC50: 12 µM for the first, 6.74 µM for the second.

First: COc1ccc(OC)c(/C=C/C(=O)c2ccc(N)c(-c3ccc(F)cc3)c2)c1
Second: COc1ccc(/C=C/C(=O)c2ccc(N)c(-c3ccc(F)cc3)c2)c(OC)c1
The IC50 of the first is 1.6-fold lower: 7.83 µM for the first, 12.4 µM for the second. The first is the more potent here.

COc1cccc(/C=C/C(=O)c2cccc(-c3cccc(F)c3)c2)c1OC and COc1cccc(/C=C/C(=O)c2ccc(N)c(-c3ccc(F)cc3)c2)c1OC are within 1.5-fold of each other in IC50: 13.5 µM for the first, 12.5 µM for the second.

Compared with COc1cc(/C=C/C(=O)c2ccc(N)c(-c3ccc(F)cc3)c2)cc(Br)c1O, COc1ccc(OC)c(/C=C/C(=O)c2ccc(N)c(-c3ccc(OC)c(OC)c3)c2)c1 is 3.5-fold lower in IC50: 22.9 µM for the first, 6.49 µM for the second.

With COc1ccc(-c2cc(C(=O)/C=C/c3cccc(OC)c3OC)ccc2N)cc1OC the IC50 was 8.33 µM.
